ChEMBL document CHEMBL4513216, “Probing the Open Global Health Chemical Diversity Library for Multistage-Active Starting Points for Next-Generation Antimalarials” (ACS Infect Dis, 2020)

Assay: Toxicity liver stage against HepG2, at 10uM
Assay type: cell-based
Parameters: test concentration 10 uM, cell line HepG2-A16-CD81EGFP
Details: human, HepG2-A16-CD81EGFP cells; read-out: INHIBITION
How it was run: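 Uninfected HepG2-A16-CD81EGFP cells, 3 × 10^3 per well, 1536-well, plated on prespotted compound at 10 μM final, parasite-free screening media added to match infected plates; puromycin 10 μM positive, DMSO 0.5% negative; run in parallel with 48 h PbLuc assay at 37 °C, 5% CO2; viability by CellTiter-Glo luminescence, normalized to controls.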

| SMILES | cytotoxicity at 10 µM |
| --- | --- |
| COc1ccc(CCC(=O)NCCN2CCC(c3cccs3)CC2)cc1 | 4.59% |
| CNc1nc2c(s1)C(c1cccc(Cl)c1Cl)CC(=O)N2 (stereo unspecified) | 5.97% |
| Cc1oc(-c2nc(C#N)c(NC3CC3)o2)cc1S(=O)(=O)N1CCCC1 | -9.95% |
| Cc1c(Br)c(C(F)F)nn1C(C)C(=O)O (stereo unspecified) | 4.51% |
| CCn1c(NCC2CCCO2)nc2c(C)nn(C)c2c1=O (stereo unspecified) | -3.09% |
| CCn1c(SCC(N)=O)nnc1-c1csc2c1CCCC2 | 16% |
| COC(=O)c1cc(C2CC2)nc2c(C#N)cnn12 | 14% |
| Cc1nnc(C2CCN(c3ncccn3)CC2)o1 | 10.8% |
| Cc1cc(C)nc(N2CC=C[C@H]2C(=O)NCc2ccc3c(c2)OCO3)n1 | 0.711% |
| Cc1noc(C)c1CCC(=O)N1CCOCC1CCc1cnccn1 (stereo unspecified) | -3.37% |
| CC(=O)N1CCC(c2cccc(-c3cccc(C(=O)O)c3)n2)CC1 | -0.0353% |
| c1ccc(CCN2CCCC2c2ccnc(Nc3cnccn3)n2)cc1 (stereo unspecified) | -3.65% |
| CN(C)C(=O)c1cc(-c2ccc(S(C)(=O)=O)cc2)c2cnn(C)c2n1 | 3.63% |
| CC1CCC(NS(=O)(=O)CC(=O)NCC2CCC2)CC1 (stereo unspecified) | -3.17% |
| CCOC(=O)c1nnc2ccccc2c1N1CCN(CC)CC1 | -2.27% |
| O=C(Nc1cccc(C(F)F)c1)N[C@@H]1C=C[C@H](CO)C1 | -4.81% |
| CN(C)C(CNC(=O)c1nc(N2CCCC2)ncc1Cl)c1ccco1 (stereo unspecified) | 5.92% |
| Cc1cc(NCC2(O)CCOCC2)c2ccccc2n1 | -13.3% |
| CCC(CC)NC(=O)CN1CCSCC1 | -8.98% |
| CC(=O)Nc1cccc(C(C)NCC2CCS(=O)(=O)CC2)c1 (stereo unspecified) | 0.224% |
| CC(C)(C)NC(=O)CNC(=O)Nc1cc(-c2ccccc2)ns1 | 16.6% |
| Cn1cc(CNCCc2cccnc2)c(-c2cccnc2)n1 | 9.37% |
| CSCC(C)(O)CNc1ncccc1C(F)(F)F (stereo unspecified) | 13.7% |

| SMILES | cytotoxicity at 10 µM |
| --- | --- |
| CC1CN(Cc2ccccc2)CCCN1CCS(C)(=O)=O (stereo unspecified) | -1.4% |
| O=C(CCCNC(=O)NCC1CCCO1)Nc1ccc(Cl)cc1 (stereo unspecified) | -4.52% |
| O=C(c1n[nH]c2c1CCC2)N1CCCC1c1nc(-c2ccccn2)no1 (stereo unspecified) | -1.82% |
| CSCCc1nc(-c2ccc3c(c2)OCO3)n(C)n1 | 1.6% |
| O=C(CN1CCN(c2ncnc3c2CCNCC3)CC1)N1CCCCC1 | 6.63% |
| OC[C@@H]1CCCN1c1ccc(-c2nc(COc3ccccc3)no2)cn1 | -8.42% |
| c1ccc(Cc2noc(-c3ccc(NCC4CCCCO4)nc3)n2)cc1 (stereo unspecified) | 3% |
| Cc1nc(CC(=O)N2CCCC(N(C)Cc3ccccc3)C2)cs1 (stereo unspecified) | 9.38% |
| O=C(O)c1cnc(N2CCC(c3nccn3CC3CC3)CC2)c(Cl)c1 | -9.98% |
| COc1ccc2c(c1)C(C(=O)NCCCN1CCN(C)CC1)CC(=O)N2 (stereo unspecified) | 11.2% |
| CN(C)C[C@H]1C[C@@H](CO)CN(C(=O)c2cc(=O)[nH]c3cc(F)ccc23)C1 | -4.16% |
| O=C(c1cc[nH]n1)N1CCc2ncnc(N3CCSCC3)c2CC1 | -3.67% |
| CCN1CCCC(C)(C(=O)NCCCc2nc(C)cs2)C1 (stereo unspecified) | 1.54% |
| Cc1cc(C(=O)N2CCCC(C(=O)c3nccn3C)C2)c(=O)[nH]c1C (stereo unspecified) | 3.15% |
| CO[C@H]1CN(C(C)C)C[C@@H]1NC(=O)c1cc(-c2ccccc2O)n[nH]1 | -0.247% |
| Cc1cccc(C(C(=O)N(C)Cc2ccon2)N(C)C)c1 (stereo unspecified) | 5.4% |
| CN(c1ncccc1CNC(=O)c1cscn1)C1CCCCC1 | 1.86% |
| COCc1nc(C(=O)NS(=O)(=O)c2cc(C)ccc2C)cs1 | -4.04% |
| COc1cccc(CN2CCCCC2c2n[nH]cc2-c2cc(C)no2)c1 (stereo unspecified) | 17.1% |
| Cc1ncccc1-c1cc2cccnc2n1CCCNC(=O)C1CC1 | 2.18% |
| NC(=O)C1CN(c2ccc(F)cc2)CCN1 (stereo unspecified) | -4.98% |
| CN(C)CCO[C@H]1CN(CC2CC2)[C@@H]2CCCO[C@H]12 | -96.3% |
| CC(C)OCCCN(CC(=O)N1CCNCC1)C(=O)c1cccc(Cl)c1 | 10.3% |
